Laboratory results taken from ChEMBL document CHEMBL2010703, “Synthesis and structure-activity relationship studies of 3-biaryl-8-oxabicyclo[3.2.1]octane-2-carboxylic acid methyl esters” (Bioorg Med Chem, 2012).

Assays:
[1] = species: Macaca mulatta; test: Binding affinity to rhesus monkey DAT
Procedure, shortened: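 Monkey striatal tissue; each compound tested 2–5 times. Competition binding used a fixed radioligand concentration against a range of test-drug concentrations.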

[2] = species: Homo sapiens; test: Selectivity ratio of IC50 for human DAT to IC50 for human SERT
[3] = target: Sodium-dependent dopamine transporter (Homo sapiens) (UniProt Q01959); test: Displacement of [3H]WIN 35,428 from human dopamine active transporter
Sodium-dependent dopamine transporter (Homo sapiens), sequence (Q01959 whole entry): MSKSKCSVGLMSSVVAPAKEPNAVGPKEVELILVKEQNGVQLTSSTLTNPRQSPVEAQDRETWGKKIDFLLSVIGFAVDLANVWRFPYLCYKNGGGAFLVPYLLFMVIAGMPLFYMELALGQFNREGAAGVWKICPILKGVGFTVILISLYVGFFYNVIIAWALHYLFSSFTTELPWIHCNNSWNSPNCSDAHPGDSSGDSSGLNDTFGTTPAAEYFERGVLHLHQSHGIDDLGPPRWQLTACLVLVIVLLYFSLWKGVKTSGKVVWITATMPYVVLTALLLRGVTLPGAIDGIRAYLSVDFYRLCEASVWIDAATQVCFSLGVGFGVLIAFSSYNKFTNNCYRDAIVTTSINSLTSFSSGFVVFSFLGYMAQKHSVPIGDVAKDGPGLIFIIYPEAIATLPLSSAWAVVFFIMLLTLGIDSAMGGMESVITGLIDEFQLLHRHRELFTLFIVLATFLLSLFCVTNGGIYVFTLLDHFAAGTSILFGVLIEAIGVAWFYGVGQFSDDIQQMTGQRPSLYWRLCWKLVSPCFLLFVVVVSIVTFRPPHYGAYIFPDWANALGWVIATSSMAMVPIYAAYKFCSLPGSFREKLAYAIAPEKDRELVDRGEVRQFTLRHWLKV
Procedure, shortened: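 A fixed radioligand concentration was run against a range of test-drug concentrations, and IC50 was read. Racemic compounds. Values are means of two or more independent experiments, each in triplicate.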

Compound	Activity [1]	Ratio IC50 [2]	inhibition [3]
COC(=O)[C@H]1[C@@H](c2ccc(F)cc2)C[C@@H]2CC[C@H]1N2C	12.9 nM	–	–
COC(=O)[C@@H]1C2CCC(C[C@@H]1c1cc3ccccc3[nH]1)O2 (mixture of isomers)	–	0.2	Dose-dependent effect
COC(=O)[C@@H]1C2CCC(C[C@@H]1c1ccc(-c3cccn3C)cc1)O2 (mixture of isomers)	–	> 2	Dose-dependent effect
COC(=O)[C@@H]1C2CCC(C[C@@H]1c1ccc(-c3ccco3)cc1)O2 (mixture of isomers)	–	2	Dose-dependent effect
COC(=O)[C@@H]1C2CCC(C[C@H]1c1cc3ccccc3s1)O2 (mixture of isomers)	–	–	Dose-dependent effect
COC(=O)[C@@H]1C2CCC(C[C@H]1c1ccc(-c3cccn3C)cc1)O2 (mixture of isomers)	–	> 2.5	Dose-dependent effect
COC(=O)[C@@H]1C2CCC(C[C@H]1c1ccc(-c3ccco3)cc1)O2 (mixture of isomers)	–	4	Dose-dependent effect
COC(=O)[C@@H]1C2CCC(C[C@H]1c1ccc(-c3cccs3)cc1)O2 (mixture of isomers)	–	10	Dose-dependent effect
COC(=O)[C@@H]1C2CCC(C[C@H]1c1ccc(-c3nccs3)cc1)O2 (mixture of isomers)	–	> 7	Dose-dependent effect
COC(=O)[C@@H]1C2CCC(C[C@H]1c1cccs1)O2 (mixture of isomers)	–	1	Dose-dependent effect
COC(=O)[C@H]1C2CCC(C[C@@H]1c1cc3ccccc3[nH]1)O2 (mixture of isomers)	–	0.4	Dose-dependent effect
COC(=O)[C@H]1C2CCC(C[C@@H]1c1cc3ccccc3s1)O2 (mixture of isomers)	–	–	Dose-dependent effect
COC(=O)[C@H]1C2CCC(C[C@@H]1c1cccs1)O2 (mixture of isomers)	–	1	Dose-dependent effect
COC(=O)[C@H]1C2CCC(C[C@H]1c1cc3ccccc3[nH]1)O2 (mixture of isomers)	–	< 0.3	Dose-dependent effect
COC(=O)[C@H]1C2CCC(C[C@H]1c1cc3ccccc3o1)O2 (mixture of isomers)	–	< 0.04	Dose-dependent effect
COC(=O)[C@H]1C2CCC(C[C@H]1c1ccc(-c3ccccc3)o1)O2 (mixture of isomers)	–	< 2	Dose-dependent effect
COC(=O)[C@H]1C2CCC(C[C@H]1c1cccc(-c3nccs3)c1)O2 (mixture of isomers)	–	1	Dose-dependent effect
COC(=O)C1=C(c2cc3ccccc3o2)CC2CCC1O2 (racemic)	–	< 0.1	Dose-dependent effect
COC(=O)C1=C(c2cc3ccccc3s2)CC2CCC1O2 (racemic)	–	< 0.004	Dose-dependent effect
COC(=O)C1=C(c2ccc(-c3ccccc3)n2C)CC2CCC1O2 (racemic)	–	1	Dose-dependent effect
COC(=O)C1=C(c2ccc(-c3ccccc3)o2)C[C@@H]2CC[C@H]1O2 (racemic)	–	1	Dose-dependent effect
COC(=O)C1=C(c2ccc(-c3ccccc3)s2)CC2CCC1O2 (racemic)	–	1	Dose-dependent effect
COC(=O)C1=C(c2cccc(-c3cccn3C)c2)CC2CCC1O2 (racemic)	–	> 14	Dose-dependent effect
COC(=O)C1=C(c2ccco2)C[C@@H]2CC[C@H]1O2 (racemic)	–	1	Dose-dependent effect
COC(=O)C1=C(c2cccs2)C[C@@H]2CC[C@H]1O2 (racemic)	–	1	Dose-dependent effect
O=C1C2=C(CC3CCC2O3)c2cc3ccccc3n21 (racemic)	–	1	Dose-dependent effect
